High-throughput results (PubChem)
PostGolgi yeast – growth inhibition of a yeast mutant, post-Golgi transport screen; actives 0.9% (n = 98,000); post-Golgi transport phenotypic cell assay; AID 739; inhibition, % at 10 µM;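 further: yeast cells grown in 1536-well plates; yeast grown about 18 h at 30C before absorbance read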
PLAP act – human PLAP activation | P05187 | purified PLAP enzyme, luminescent substrate read-out; hits give high values | activation fold at 20 µM | actives 1.2% (n = 96,000); in the data active means activation fold above about 2
Target sequence (P05187 whole entry, looked up): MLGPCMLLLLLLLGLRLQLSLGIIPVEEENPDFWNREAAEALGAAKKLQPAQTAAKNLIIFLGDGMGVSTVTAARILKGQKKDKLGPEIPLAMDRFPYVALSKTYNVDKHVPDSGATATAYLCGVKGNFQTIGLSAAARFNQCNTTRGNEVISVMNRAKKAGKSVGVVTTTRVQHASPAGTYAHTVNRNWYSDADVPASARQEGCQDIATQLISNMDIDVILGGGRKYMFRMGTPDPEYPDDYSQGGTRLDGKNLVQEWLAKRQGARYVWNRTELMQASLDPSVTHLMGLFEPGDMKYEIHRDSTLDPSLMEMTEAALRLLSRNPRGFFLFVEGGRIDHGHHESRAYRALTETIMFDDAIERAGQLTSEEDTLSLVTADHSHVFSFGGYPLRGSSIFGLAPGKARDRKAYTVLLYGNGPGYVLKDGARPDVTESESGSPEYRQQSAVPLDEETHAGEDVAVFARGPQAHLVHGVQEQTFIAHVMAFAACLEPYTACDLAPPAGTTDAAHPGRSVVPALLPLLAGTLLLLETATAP
PostGolgi ctrl – yeast control strain growth, post-Golgi counter-screen. efflux-deficient yeast background strain, growth absorbance A615, 16 h. inhibition, % at 10 µM. actives 5% (n = 98,000)
Ecoli tolC – E. coli tolC mutant growth inhibition. E. coli BW25113 tolC mutant growth, OD615. growth inhibition, % at 10 µM (by protocol). actives 2.2% (n = 65,000);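 active means growth inhibition at or above a cutoff equal to the mean over every tested compound plus 3 SD, cut at about 60% in these data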;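 further: growth measured after 20 h incubation at 37 °C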
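Test system – E. coli BW25113 ΔtolC::kan, tolC deletion mutant strain · Detection – OD at 615 nm · Buffer or medium – LB with kanamycin 50 µg/mL · Times – 20 h compound exposure of bacteria at 37 °C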
Ecoli WT expand – blocks growth of wild type E. coli BW25113; OD600 absorbance; growth inhibition, % at 100 µM; AID 710; actives 0.15% (n = 98,000);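 active means growth inhibition above about 50% at one test dose, limit read from the data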;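 further: growth measured after 20 h incubation at 37 °C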
The depositor's hits bear a star; · = no result shown. An excerpt weighted towards active compounds, which were near 7.2% of everything screened. Unless noted, no stated cut-off is given here; in the data, active means inhibition above about 30%; inactive means the rest.

SMILES | PostGolgi yeast | PLAP act | PostGolgi ctrl | Ecoli tolC | Ecoli WT expand
O=S(=O)(Nc1ccccc1)c1ccc(Oc2ncc(C(F)(F)F)cc2Cl)cc1 | 12 | 1.1 | 59* | · | -2
Cc1onc(-c2ccccc2)c1C(=O)Nc1nc2c(s1)CCCC2 | -8 | 1.2 | 34* | 30 | -3
Cc1ccc2[nH]c3c(c2c1)CN(C(=O)CN1c2ccc(F)cc2CCC1C)CC3 (stereo not drawn) | 7 | 1.2 | 32* | · | 4
Cc1ccccc1NC(=O)c1nc[nH]c1C(=O)NCc1ccccc1 | 6 | 1.4 | 53* | 41 | -10
Cc1cc(C)n(-c2nc3ccccc3n3nnnc23)n1 | 5 | 0.9 | 34* | -9 | -2
CSc1nnc(-c2sc3cc(C(F)(F)F)cnc3c2-c2ccccc2)n1C | -5 | 2* | 6 | · | 10
O=C(NNS(=O)(=O)c1cc(Cl)cc(Cl)c1)c1sccc1-n1cccc1 | -4 | 1.2 | 7 | · | 4
COc1ccc(CNC(=O)c2cnn3c(C(F)F)cc(C)nc23)cc1OC | -2 | 1.3 | 5 | -4 | -8
Cc1ccc(-n2[nH]c(C)c(C=Nc3ccc(C)cn3)c2=O)cc1 | 0 | 1.4 | 15 | 11 | -6
O=C(N/N=C/c1ccccc1)c1sccc1OCc1ccc(F)cc1 | 0 | 1 | 68* | · | 2
CC1(C)Cc2c(C#N)c(SCC(=O)c3ccccc3)nc(N3CCOCC3)c2CO1 | -5 | 1.3 | 7 | 14 | -15
CCOC(=O)c1ccc(N2C(=O)CC(N(Cc3ccc4c(c3)OCO4)C(=O)Nc3ccccc3)C2=O)cc1 (stereo not drawn) | -5 | 2* | 13 | · | 4
COc1ccc(-c2cc(-c3cc(F)ccc3O)[nH]n2)cc1OC | 2 | 1.2 | 30* | 81* | 3
COc1cccc(NC(=O)CSc2nnc(-c3cc(-c4ccccn4)nc4ccccc34)o2)c1 | -7 | 1.3 | 50* | 12 | 2
N=c1n(CCN2CCCCC2)c2ccccc2n1CC(O)c1ccc(Cl)c(Cl)c1 (stereo not drawn) | -8 | 2.1* | -9 | · | 98*
CN1CCN(c2nc(-c3ccccc3)c3cc(Cl)ccc3n2)CC1 | 7 | 1.3 | 9 | 21 | 11
CCC(=O)N1CCc2cc(Br)cc(S(=O)(=O)N3CCCCCC3)c21 | 8 | · | 36* | 31 | -1
CC(c1ccco1)N(C(=O)CSc1ccc(Br)cc1)c1ccccn1 (stereo not drawn) | -3 | 1.4 | 13 | 20 | -1
CCOc1cc(-c2c(C#N)c(=O)[nH]c3c2c(C)nn3-c2ccc(F)cc2)ccc1O | -6 | 1.4 | 2 | 97* | 1
COC(=O)c1c(NC(=O)CC2NCCNC2=O)sc2c1CCCC2 (stereo not drawn) | 5 | 1.6 | -4 | -4 | 9
CCOc1ccc(-c2n[nH]c(C)c2Oc2ccc(OC)cc2)c(O)c1 | 12 | · | 33* | 95* | 9
CCOC(=O)N1CCN(C(=O)CSc2nnc(COc3ccc(Cl)cc3)o2)CC1 | -7 | 1.2 | 6 | 8 | 6
Oc1c(CN2CCc3ccccc3C2)cc(Cl)c2cccnc12 | 1 | 1.8 | 3 | 64* | 86*
Cc1cc(CN2CCN(CCC#N)CC2)c(O)c(C2(C)CCCCC2)c1 | -2 | 1.2 | 59* | 32 | 7
CN(C)CCCN(C(=O)c1cccs1)c1nc(-c2ccccc2)cs1 | 0 | 1.6 | 2 | 4 | 7
SMILES | PostGolgi yeast | PLAP act | PostGolgi ctrl | Ecoli tolC | Ecoli WT expand
Cc1cc(C(=O)N2CCN(C/C=C/c3ccccc3)CC2)cs1 | -2 | 1.6 | -9 | 16 | 17
O=C(C1COc2ccccc2O1)N1CCCC1 (stereo not drawn) | 1 | 0.9 | 3 | -5 | 4
Cc1nn(-c2ccccc2)c(C)c1/C=N/NC(=O)c1cc(-c2ccc(Cl)s2)[nH]n1 | 54* | 1 | 46* | · | 6
O=C(c1ccc(S(=O)(=O)Nc2ccc(F)cc2)cc1)N1CCN(C(=O)c2ccco2)CC1 | 24 | 1.7 | 4 | · | -8
O=C(NC1CCN(Cc2ccccc2)CC1)C1COc2ccccc2O1 (stereo not drawn) | 70* | 1.5 | 14 | -11 | 2
O=C(c1cccc(Br)c1)c1cn(-c2ccccc2)nc1C(=O)c1ccccc1 | -4 | 1 | 8 | · | -9
CCc1cc2c(=O)c(-c3nc4ccccc4n3C)coc2c(CN2CCN(C)CC2)c1O | -6 | 1.5 | 8 | 2 | 3
FC(F)(F)c1nnc(-c2ccccc2)nc1Oc1ccc(Cl)cc1Cl | 8 | 0.9 | 34* | · | 4
COc1ccc2oc(=O)c(C(C)=O)cc2c1 | 9 | 0.8 | -1 | · | 5
O=c1c2cc(N3CCOCC3)ccc2[nH]c(=S)n1CCN1CCCC1 | 10 | 1.6 | 22 | -1 | -2
Cc1cccc(N(CC(O)CON=C2c3ccccc3-c3ccccc32)S(C)(=O)=O)c1 (stereo not drawn) | -4 | 1.7 | 41* | · | -29
O=C1C(=O)c2c(C(=O)c3ccccc3)coc2-c2ccccc21 | 59* | 0.9 | 45* | · | -9
O=C(CCS(=O)(=O)c1cccc2nsnc12)NCc1ccccc1 | -2 | · | -7 | -7 | -1
O=C(NCCCN1CCCC1=O)c1ccccc1NS(=O)(=O)c1ccc(Br)cc1 | 9 | 1.5 | 1 | · | 2
O=C1C2ON(c3ccccc3)C(c3cccnc3)C2C(=O)N1c1ccccc1 (stereo not drawn) | 14 | 0.9 | 7 | 10 | -1
CCCCn1c(CCn2nc(C)c(Br)c2C)n[nH]c1=S | -6 | 2.1* | 5 | · | 0
O=C(c1ccco1)N1CCN(C(c2cccs2)c2nnnn2C2CCCCC2)CC1 (stereo not drawn) | 3 | 1.7 | -4 | -11 | 5
Oc1ccccc1C1=Nc2ncnn2C(c2ccc(F)cc2)C1 (stereo not drawn) | 29 | 1.3 | 0 | 7 | 7
COc1ccccc1N1CCN(C(=O)c2ccncc2)CC1 | -3 | 1.3 | -3 | 0 | 4
O=C(COc1ccccc1Cl)NCc1ccncc1 | -2 | 0.9 | 3 | -3 | 3
Cn1nnnc1SCCNCc1ccc(Cl)cc1 | -1 | 1 | 0 | · | 8
CC(C)Cn1c(=O)c(C(=O)Nc2ccccc2S(N)(=O)=O)c(O)c2ccccc21 | 4 | 1.4 | 30* | 100* | -3
Cc1cc(C)c(O)c(-c2cc(C(=O)NCc3ccccc3)[nH]n2)c1 | -16 | 1.1 | 32* | · | -2
Cc1ccc(Cl)cc1NC(=O)c1cnn2c1NC(c1ccco1)CC2C(F)(F)F (stereo not drawn) | 41* | 0.9 | 58* | · | -2
CCn1cc(C(=O)O)c(=O)c2cc(F)c(N3CCNCC3)cc21 | · | · | · | 1 | ·
CCCCCCC(=O)N1CCC(c2nc3c(nnn3Cc3ccccc3Cl)c(=O)[nH]2)CC1 | -4 | 1.6 | 8 | 100* | 2
O=C(N/N=C/c1ccc(OC(=O)c2ccccc2)cc1)c1ccc(CN2CCOCC2)cc1 | 80* | 1.4 | 11 | · | -2
COc1cc(NC(=O)c2nccnc2C(=O)O)cc(OC)c1 | 6 | 0.9 | -1 | -18 | -3
CC(Cc1ccccc1)N/C=C1\CC(=O)NC1=O (stereo not drawn) | 4 | 1 | 13 | · | 2
CCOC(=O)c1sc2ccc(S(=O)(=O)N3CCCCC3)cc2c1N | 0 | 0.9 | 42* | 16 | -7
